ChEMBL document CHEMBL1166011, “A bastadin with potent and selective delta-opioid receptor binding affinity from the Australian sponge Ianthella flabelliformis” (J Nat Prod, 2010)
Calls of active or inactive are those of the source. The rule behind the calls is not given here.

Key:
Cavia porcellus [1] = species on record: Cavia porcellus; assay: Displacement of [3H]DPDPE from delta opioid receptor in guinea pig forebrain at 100 uM by beta plate scintillation counting
In short: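 Pooled guinea pig forebrain membranes, Tris·HCl pH 7.4 prep with 37 °C 45 min preincubation to remove endogenous ligands. 1 nM [3H]DPDPE, 315 µg membrane protein, 10 µM naloxone defines nonspecific binding; 90 min rt. Single 100 µM screen, 2% final DMSO. Glass fiber B filtration, scintillation counting. % activity = 100 − % control.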

Cavia porcellus [2] = species on record: Cavia porcellus; assay: Displacement of [3H]DAMGO from mu opioid receptor in guinea pig forebrain at 100 uM by beta plate scintillation counting
In short: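 Guinea pig forebrain membranes (pooled, homogenized in 50 mM Tris·HCl pH 7.4, preincubated 37 °C 45 min to strip endogenous ligands, washed). 1 nM [3H]DAMGO, 315 µg protein, nonspecific binding with 10 µM naloxone; 90 min rt. Compound at 100 µM in 2% final DMSO. Filtration onto glass fiber B mats. % activity = 100 − % control, specific binding.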

Cavia porcellus [3] = species on record: Cavia porcellus; assay: Displacement of [3H]U69593 from kappa opioid receptor in guinea pig cerebellum at 100 uM by beta plate scintillation counting; format: tissue-based
In short: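 Pooled guinea pig cerebellum membranes (Tris·HCl pH 7.4, endogenous ligands removed at 37 °C 45 min). 1 nM [3H]U69593, 190 µg protein, 10 µM naloxone for nonspecific binding; 90 min rt. Tested up to 100 µM, 2% final DMSO. Filtration onto glass fiber B mats presoaked in 0.01% polyethylenimine; % activity from specific binding.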

[4] = Displacement of [3H]DPDPE from delta opioid receptor in guinea pig forebrain by beta plate scintillation counting; design: species or system Cavia porcellus
In short: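 Delta binding on pooled guinea pig forebrain membranes with 1 nM [3H]DPDPE, 315 µg protein, 10 µM naloxone for nonspecific binding; 90 min rt, filtration onto glass fiber B mats. Concentration-response over 11 treatment levels, 2% final DMSO. IC50 and Ki from nonlinear least-squares fitting, model testing by ANOVA.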

[5] = Displacement of [3H]DAMGO from mu opioid receptor in guinea pig forebrain by beta plate scintillation counting
[6] = Displacement of [3H]U69593 from kappa opioid receptor in guinea pig cerebellum by beta plate scintillation counting
Cavia porcellus [7] = species on record: Cavia porcellus; assay: Selectivity for guinea pig delta opioid receptor over guinea pig mu opioid receptor
Cavia porcellus [8] = species on record: Cavia porcellus; assay: Selectivity for guinea pig delta opioid receptor over guinea pig kappa opioid receptor

In the case of `O=C1N/C=C/c2ccc(c(Br)c2)Oc2cc(ccc2OS(=O)(=O)O)CCNC(=O)/C(=N/O)C(O)c2cc(Br)c(c(Br)c2)Oc2cc(cc(Br)c2O)C/C1=N\O` (stereo not given), the inhibition (Cavia porcellus [1]) is reported as 86%, the inhibition (Cavia porcellus [2]) is reported as 39% and the Activity (Cavia porcellus [3]) is reported as “inactive”.
Work on `C=CCN1CC[C@]23c4c5ccc(O)c4O[C@H]2C(=O)CC[C@@]3(O)[C@H]1C5` [NALOXONE] yielded a Ki [4] of 30 nM, a Ki [5] of 3.9 nM and a Ki [6] of 2.6 nM.
In the case of `O=C1NCC(O)c2ccc(c(Br)c2)Oc2cc(ccc2O)CCNC(=O)/C(=N/O)C(O)c2cc(Br)c(c(Br)c2)Oc2cc(cc(Br)c2OS(=O)(=O)O)C/C1=N\O` (stereo not given) [BASTADIN 26], the IC50 [4] is reported as 206 nM, the Ki [4] is reported as 100 nM and the inhibition (Cavia porcellus [2]) is reported as “inactive”. For the same compound, the Activity (Cavia porcellus [3]) was “inactive”, the Selectivity ratio (Cavia porcellus [7]) was over 1000 and the Selectivity ratio (Cavia porcellus [8]) was over 1000.
For `O=C1N/C=C/c2ccc(c(Br)c2)Oc2cc(ccc2OS(=O)(=O)O)CCNC(=O)/C(=N/O)Cc2cc(Br)c(c(Br)c2)Oc2cc(cc(Br)c2O)C/C1=N\O`, the inhibition (Cavia porcellus [1]) was 87%, the inhibition (Cavia porcellus [2]) was 57% and the Activity (Cavia porcellus [3]) was “inactive”.
